Assay results published in ChEMBL document CHEMBL3853349, “Diversity-Oriented Synthesis as a Strategy for Fragment Evolution against GSK3β” (ACS Med Chem Lett, 2016).
The source made the active and inactive calls. The rule behind the calls is not given here.

Each compound was assayed against T1, Glycogen synthase kinase-3 beta (Homo sapiens, UniProt P49841) (assay: Binding affinity to GSK-3 beta (unknown origin) assessed as assessed as thermal shift at 2.5 mM by differential scanning fluorimetry).
Method in brief: (§1)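 Differential scanning fluorimetry on GSK3β, reported as thermal stabilization ΔT in °C. Compounds were tested at 2.5 mM by default; the growth-vector analogue set was run at 1.25 mM for ranking.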
Target sequence in this assay (P49841 whole entry, looked up): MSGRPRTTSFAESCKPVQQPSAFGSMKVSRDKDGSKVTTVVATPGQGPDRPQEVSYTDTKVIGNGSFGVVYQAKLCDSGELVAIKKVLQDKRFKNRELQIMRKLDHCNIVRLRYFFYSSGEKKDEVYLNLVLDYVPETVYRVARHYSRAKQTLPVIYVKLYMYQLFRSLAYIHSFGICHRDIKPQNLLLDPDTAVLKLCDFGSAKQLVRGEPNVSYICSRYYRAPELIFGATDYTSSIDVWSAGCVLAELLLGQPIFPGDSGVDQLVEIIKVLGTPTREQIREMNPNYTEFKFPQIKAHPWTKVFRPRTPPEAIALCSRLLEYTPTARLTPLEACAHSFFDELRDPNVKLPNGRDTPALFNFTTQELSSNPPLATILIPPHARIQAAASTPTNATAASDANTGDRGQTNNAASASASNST

Structure (SMILES)	deltaT
C[C@H]1Nc2cccnc2NC1=O	1.7 °C
C[C@@H]1Nc2cccnc2NC1=O	0.5 °C
C[C@@H]1CNc2ncccc2N1	0 °C
C[C@@H]1Nc2cnccc2NC1=O	0.5 °C
C[C@H]1Nc2ccncc2NC1=O	1.6 °C
CC(C)[C@H]1Nc2cccnc2NC1=O	2.3 °C

More lines, now with the values ahead:

deltaT	Structure (SMILES)
0.5 °C	O=C1Nc2ncccc2N[C@H]1CO
1.4 °C	C[C@@H]1Nc2ccncc2NC1=O
0.8 °C	O=C1Nc2ncccc2N2C[C@H](O)C[C@@H]12
1.4 °C	C[C@H]1Nc2ncccc2NC1=O
1 °C	C[C@@H]1Nc2ncccc2NC1=O
0.7 °C	CC1(C)Nc2cccnc2NC1=O
0 °C	C[C@H]1Nc2cccnc2N(C)C1=O
0 °C	C[C@H]1Nc2ccccc2NC1=O
0 °C	C[C@@H]1Nc2ccccc2NC1=O
0.5 °C	C[C@H]1Nc2cnccc2NC1=O

Each compound was assayed against T1, Glycogen synthase kinase-3 beta (assay: Binding affinity to GSK-3 beta (unknown origin) by WaterLOGSY NMR analysis).
Target sequence in this assay (P49841 whole entry, looked up): as above

Activity	Structure (SMILES)
Active	C[C@H]1Nc2cccnc2NC1=O

What follows are compounds tested against T1, Glycogen synthase kinase-3 beta (assay: Inhibition of recombinant full-length N-terminal GST tagged human GSK-3 beta expressed in baculovirus infected Sf9 insect cells using GSM as substrate after 5 mins by ADP-Glo luminescence assay).
Target sequence in this assay (P49841 whole entry): as the sequence (P49841 whole entry, looked up) above

IC50	Structure (SMILES)
18 µM	O=C1Nc2ncccc2N[C@@H]1Cc1c[nH]c2ccccc12
322 µM	O=C1Nc2ncccc2N[C@H]1Cc1c[nH]c2ccccc12

The compounds below were run against T1, Glycogen synthase kinase-3 beta (assay: Binding affinity to GSK-3 beta (unknown origin) after 30 mins by isothermal titration calorimetry).
Target sequence in this assay (P49841 whole entry): as the sequence (P49841 whole entry, looked up) above

Kd	Structure (SMILES)
9 µM	O=C1Nc2ncccc2N[C@@H]1Cc1c[nH]c2ccccc12
600 µM	C[C@H]1Nc2cccnc2NC1=O

Each compound was assayed against T1, Glycogen synthase kinase-3 beta (assay: Binding affinity to GSK-3 beta (unknown origin) assessed as thermal shift at 1.25 mM by differential scanning fluorimetry).
Method in brief: as §1
Target sequence in this assay (P49841 whole entry, looked up): as above

Structure (SMILES)	deltaT
C[C@H]1Nc2cccnc2NC1=O	1 °C
CC(C)[C@@H]1Nc2cccnc2NC1=O	0 °C
Cc1nc2cccnc2[nH]c1=O	0.5 °C
O=C1Nc2ncccc2N[C@H]1Cc1c[nH]c2ccccc12	1.7 °C
O=C1Nc2ncccc2N[C@H]1Cc1ccc(O)cc1	2.1 °C
C[C@@H]1Nc2cccnc2NC1=O	0 °C
CC(C)[C@H]1Nc2cccnc2NC1=O	1.6 °C

Now from value to compound:

deltaT	Structure (SMILES)
4.5 °C	O=C1Nc2ncccc2N[C@@H]1Cc1c[nH]c2ccccc12
2.9 °C	O=C1Nc2ncccc2N[C@@H]1Cc1ccc(O)cc1
1.6 °C	O=C1Nc2ncccc2N[C@@H]1Cc1ccccc1
0 °C	O=C1Nc2ncccc2N[C@H]1Cc1ccccc1

What follows are compounds tested against T1, Glycogen synthase kinase-3 beta (assay: Inhibition of recombinant full-length N-terminal GST tagged human GSK-3 beta expressed in baculovirus infected Sf9 insect cells at 1 mM using GSM as substrate after 5 mins by ADP-Glo luminescence assay).
Method in brief: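 Single-point ADP-Glo biochemical inhibition of GSK3β with compound at 1 mM, used to rank analogues alongside DSF.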
Target sequence in this assay (P49841 whole entry, looked up): as above

Structure (SMILES)	inhibition
C[C@H]1Nc2cccnc2NC1=O	46%
CC(C)[C@@H]1Nc2cccnc2NC1=O	25%
Cc1nc2cccnc2[nH]c1=O	35%
O=C1Nc2ncccc2N[C@H]1Cc1c[nH]c2ccccc12	76%
O=C1Nc2ncccc2N[C@H]1Cc1ccc(O)cc1	78%
C[C@@H]1Nc2cccnc2NC1=O	19%
C[C@@H]1CNc2ncccc2N1	17%
C[C@@H]1Nc2cnccc2NC1=O	29%
C[C@H]1Nc2ccncc2NC1=O	61%
CC(C)[C@H]1Nc2cccnc2NC1=O	57%

The remaining lines, values ahead:

inhibition	Structure (SMILES)
94%	O=C1Nc2ncccc2N[C@@H]1Cc1c[nH]c2ccccc12
69%	C[C@@H]1Nc2ccncc2NC1=O
66%	C[C@H]1Nc2ncccc2NC1=O
63%	C[C@@H]1Nc2ncccc2NC1=O
26%	CC1(C)Nc2cccnc2NC1=O
19%	C[C@H]1Nc2cccnc2N(C)C1=O
88%	O=C1Nc2ncccc2N[C@@H]1Cc1ccc(O)cc1
63%	O=C1Nc2ncccc2N[C@@H]1Cc1ccccc1
12%	C[C@H]1Nc2ccccc2NC1=O
9%	C[C@@H]1Nc2ccccc2NC1=O
25%	C[C@H]1Nc2cnccc2NC1=O
55%	O=C1Nc2ncccc2N[C@H]1Cc1ccccc1

Species: Homo sapiens
Experiment: Selectivity ratio of IC50 for CDK5 (unknown origin) to IC50 for GSK-3 beta (unknown origin)

Ratio IC50	Structure (SMILES)
50	O=C1Nc2ncccc2N[C@@H]1Cc1c[nH]c2ccccc12

These compounds were tested against T1, Glycogen synthase kinase-3 beta (assay: Binding affinity to GSK-3 beta (unknown origin) by STD NMR analysis).
Target sequence in this assay (P49841 whole entry, looked up): as above

Activity	Structure (SMILES)
Active	C[C@H]1Nc2cccnc2NC1=O
